The text below walks through data of ChEMBL document CHEMBL4017487, “Design and Synthesis of γ- and δ-Lactam M1 Positive Allosteric Modulators (PAMs): Convulsion and Cholinergic Toxicity of an M1-Selective PAM with Weak Agonist Activity” (J Med Chem, 2017).

Bounds are passed on as bounds.

Data set [1] deals with T1, Muscarinic acetylcholine receptor M1 (Homo sapiens, UniProt P11229).
T1 sequence (P11229 whole entry): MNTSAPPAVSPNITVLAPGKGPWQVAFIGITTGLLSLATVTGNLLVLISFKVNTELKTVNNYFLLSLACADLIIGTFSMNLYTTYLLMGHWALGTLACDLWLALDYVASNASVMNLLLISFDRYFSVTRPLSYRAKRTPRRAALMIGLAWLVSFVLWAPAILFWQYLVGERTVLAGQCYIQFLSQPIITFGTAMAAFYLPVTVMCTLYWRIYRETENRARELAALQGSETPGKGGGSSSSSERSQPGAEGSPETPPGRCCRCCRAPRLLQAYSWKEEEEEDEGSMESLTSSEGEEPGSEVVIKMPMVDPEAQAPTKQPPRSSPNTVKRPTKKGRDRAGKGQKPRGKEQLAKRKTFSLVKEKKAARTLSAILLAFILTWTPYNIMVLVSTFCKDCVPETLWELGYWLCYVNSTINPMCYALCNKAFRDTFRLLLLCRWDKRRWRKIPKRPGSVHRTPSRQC
Nature of the data set: Agonist activity at human muscarinic acetylcholine receptor M1 expressed in CHO cells assessed as increase in calcium mobilization incubated for 10 mins by Fluo-8-AM dye based FLIPR assay. It counts as cell-based. Put shortly:
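M1 FLIPR calcium mobilization run in agonist mode (compound added without the EC20 ACh used in PAM mode). Top concentration 10 μM. EC50 values are geometric means of at least three experiments.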
A general note: Calcium assays in cells follow changes in intracellular calcium, usually with a dye or a luminescent sensor.

The target in data set [2] is T1, Muscarinic acetylcholine receptor M1. Nature of the data set: Agonist activity at human muscarinic acetylcholine receptor M1 expressed in CHO cells assessed as increase in calcium mobilization at 13 uM incubated for 10 mins by Fluo-8-AM dye based FLIPR assay relative to control. Format: cell-based. The note with it: read-out: %max.
For data set [3] the target is unchanged. Nature of the data set: Displacement of [3H]PT-1284 human muscarinic acetylcholine receptor M1 expressed in CHO cell membranes after 90 mins scintillation counting method.
The next data set has as its system Mus musculus. Nature of the data set: In vivo agonist activity at muscarinic acetylcholine receptor M1 in C57BL/6 mouse assessed as unbound brain concentration required to show 2 fold increase in IP1 accumulation in striatum at 1 to 10 mg/kg, sc measured after 2 hrs. It counts as organism-based. Put shortly:
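Cb,u giving a 2-fold rise in striatal IP1 in C57BL/6 mice, estimated by interpolation of individual-mouse IP1 versus free brain exposure data.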

The subject of data set [4] is Canis familiaris. In words: Toxicity in dog assessed as unbound Cmax in plasma required to show convulsions at 15 mg/kg, po administered as single dose using spray dried dispersion formulation. Format: organism-based, Canis lupus familiaris. The note with it: in vivo.
The test system of data set [5] is Canis familiaris. Nature of the data set: Toxicity in dog assessed as unbound Cmax in brain required to show convulsions at 15 mg/kg, po administered as single dose using spray dried dispersion formulation. Format: organism-based, Canis lupus familiaris. The note with it: in vivo.
Data set [6] in a line: Ratio of unbound Cmax in rat brain assessed as convulsions at 45 mg/kg, po administered as single dose to unbound brain concentration for agonist activity at muscarinic acetylcholine receptor M1 in C57BL/6 mouse assessed as required to show 2 fold increase in IP1 accumulation in striatum at 1 to 10 mg/kg, sc. It counts as organism-based.
A short description of data set [7]: Ratio of unbound Cmax in dog brain assessed as convulsions at 15 mg/kg, po administered as single dose to unbound brain concentration for agonist activity at muscarinic acetylcholine receptor M1 in C57BL/6 mouse assessed as required to show 2 fold increase in IP1 accumulation in striatum at 1 to 10 mg/kg, sc. Format: organism-based.
In the next data set the target is Cytochrome P450 3A4 (Homo sapiens, UniProt P08684). In words: Time dependent inhibition of CYP3A4 (unknown origin) by high throughput assay relative to 2-((3R,4S)-3-Hydroxytetrahydro-2H-pyran-4-yl)-5-methyl-6-(4-(oxazol-4-yl)benzyl)isoindolin-1-one. Format: ADME.
The target in data set [8] is T1, Muscarinic acetylcholine receptor M1. Nature of the data set: Positive allosteric modulation of human muscarinic acetylcholine receptor M1 expressed in CHO cells assessed as increase in acetylcholine-induced calcium mobilization preincubated for 10 mins followed by acetylcholine addition by Fluo-8-AM dye based FLIPR assay. It counts as ADME, cell-based. The gist of the method: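 M1 potentiation (PAM) format: calcium mobilization read on a FLIPR plate reader with an EC20 concentration of ACh present. EC50 is the geometric mean of at least three experiments.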

A short description of data set [9]: Intrinsic clearance in human liver microsomes. Format: ADME, microsome. The note with it: read-out: CLH. In general terms: Liver microsomes are a subcellular fraction often used to study metabolism.
The subject of the next data set is MDR1. Nature of the data set: Efflux ratio of permeability from basolateral to apical side over apical to basolateral side in MDCK1 cells expressing MDR1. Format: ADME, cell-based, Canis lupus familiaris. The note with it: dog, MDCK-MDR1. The gist of the method: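 MDCKI-MDR1 cells (MDCK epithelial line transfected with MDR1/P-gp; from the NIH). Permeability measured as a rate in 10−6 cm/s in both directions; value is the BA/AB ratio.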

Data set [10] relates to Rattus norvegicus. In words: Toxicity in rat assessed as unbound Cmax in plasma required to show convulsions at 45 mg/kg, po administered as single dose. It counts as organism-based. The note with it: in vivo.
Data set [11] concerns Rattus norvegicus. In words: Toxicity in rat assessed as unbound Cmax in brain required to show convulsions at 45 mg/kg, po administered as single dose. It counts as organism-based. The note with it: in vivo.
A short description of data set [12]: Ratio of unbound AUC in rat brain to plasma at 45 mg/kg, po administered as single dose. It counts as ADME, organism-based. The gist of the method: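 Rats, 3 per sex, received a single oral 45 mg/kg dose as a nanosuspension in 1.25% w/v hydroxypropyl cellulose SL with 0.05% docusate sodium in purified water. The brain/plasma ratio is the AUC ratio of unbound drug in brain to unbound drug in plasma. It was used to estimate unbound brain levels from measured unbound plasma Cmax.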

Cytochrome P450 3A4, sequence (P08684 whole entry): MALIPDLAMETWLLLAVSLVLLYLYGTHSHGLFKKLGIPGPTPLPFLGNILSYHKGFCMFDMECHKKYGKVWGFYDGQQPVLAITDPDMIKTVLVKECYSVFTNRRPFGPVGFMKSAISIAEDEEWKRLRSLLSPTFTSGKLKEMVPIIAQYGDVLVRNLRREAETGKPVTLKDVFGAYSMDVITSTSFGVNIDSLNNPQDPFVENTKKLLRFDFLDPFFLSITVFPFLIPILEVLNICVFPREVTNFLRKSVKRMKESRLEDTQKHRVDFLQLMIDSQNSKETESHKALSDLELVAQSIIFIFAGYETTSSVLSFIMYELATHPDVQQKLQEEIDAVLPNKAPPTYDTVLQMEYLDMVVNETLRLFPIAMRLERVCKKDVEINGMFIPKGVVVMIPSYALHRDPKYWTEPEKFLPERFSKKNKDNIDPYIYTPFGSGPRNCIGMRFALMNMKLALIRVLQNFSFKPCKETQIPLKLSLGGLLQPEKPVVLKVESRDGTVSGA

What is called EC50 is the concentration needed to bring the measured effect to its halfway point. One may read the Ki as a dissociation constant, usually derived from enzyme kinetics or from competition with a known ligand. High values mean lower affinity, low ones higher affinity. For `Cc1cnc(C(=O)N[C@H]2CCOC[C@@H]2O)cc1Cc1ccc(-c2cscn2)cc1`, the EC50 in data set [1] was over 4000 nM. Further, the Emax at 13 µM in [2] was 34%. In data set [3], this molecule registered a Ki of 19 nM. In addition, the “Drug uptake(free)” value in the data set with Mus musculus is given as 14 nM. The fCmax in the data set with Canis familiaris [4] is 950 nM; in the data set with Canis familiaris [5], 290 nM. For the same molecule, the figures for the selectivity ratio in data set [6] and in [7] were over 29 and 20, respectively.
Broadly, the efflux ratio is a quotient of directional permeabilities that is used to spot active efflux. On to `Cc1cc2c(cc1Cc1ccc(-c3cocn3)cc1)C(=O)N([C@H]1CCOC[C@@H]1O)CC2`, for which the “fold change (FC)” value at Cytochrome P450 3A4 was found to be 6. In [8], the EC50 turned out to be 26 nM. For the same molecule, in data set [9], the CLint scaled was 13 mL/min/kg. In the data set with MDR1, the efflux ratio turned out to be 2.7.
For the molecule `Cc1cc2c(cc1Cc1ccc(-n3cccn3)cc1)C(=O)N([C@H]1CCOC[C@@H]1O)C2`, the EC50 in data set [8] is 36 nM. Also, the CLint scaled in data set [9] is under 8 mL/min/kg. In addition, the efflux ratio in the data set on MDR1 worked out at 18.
As for `Cc1cc2c(cc1Cc1ccc(-n3cccn3)cc1)C(=O)N([C@H]1CCOC[C@@H]1O)CC2`, the concentration for a half-maximal effect (EC50) in data set [8] turned out to be 18 nM. Further, the CLint scaled in [9] was 15 mL/min/kg. The efflux ratio in the data set on MDR1 stood at 11.
In the same order, the values of `Cc1cc2c(cc1Cc1ccc(-c3cnn(C)c3)cc1)C(=O)N([C@H]1CCOC[C@@H]1O)C2` are 27 nM, 15 mL/min/kg and 7.6.
Take `Cc1nc(-c2ccc(Cc3cc4c(cc3C)CN([C@H]3CCOC[C@@H]3O)C4=O)cc2)co1`: the EC50 in data set [8] was found to be 50 nM. Further, the CLint scaled in data set [9] worked out at 13 mL/min/kg. In addition, the efflux ratio with MDR1 was found to be 11.
Take `Cc1ccc(Cc2cc3c(=O)n([C@H]4CCCC[C@@H]4O)cnc3c3ccccc23)cn1` [MK-7622]: the EC50 is 63 nM in data set [8] and over 2000 nM in data set [1]. The Emax at 13 µM in data set [2] came to 62%. Also, the Ki in data set [3] stood at 8 nM. Moreover, in the data set on Mus musculus, the “Drug uptake(free)” value is reported as 4 nM. Besides, the fCmax in the data set with Rattus norvegicus [10] came out at 550 nM; in the data set on Rattus norvegicus [11] it was 130 nM. Further, the Kp uu in [12] came to 0.24. In addition, in [6], the selectivity ratio is 33.
Regarding `Cc1cc2c(cc1Cc1ccc(-n3ccnc3)cc1)C(=O)N([C@H]1CCOC[C@@H]1O)C2`, the EC50 in [8] amounted to 68 nM. Moreover, in data set [9], the CLint scaled is under 8 mL/min/kg. For the same molecule, the efflux ratio in the data set on MDR1 is 53.
Take `Cc1cn(-c2ccc(Cc3cc4c(cc3C)CN([C@H]3CCOC[C@@H]3O)C4=O)cc2)cn1`: the EC50 in [8] was found to be 45 nM. For the same molecule, the CLint scaled in [9] is 30 mL/min/kg. Moreover, the efflux ratio in the data set on MDR1 is 63.
In the case of `Cc1cc2c(cc1Cc1ccc(-c3cscn3)cc1)C(=O)N([C@H]1CCOC[C@@H]1O)CC2`, the EC50 in data set [8] amounted to 7 nM. Besides, the CLint scaled in [9] is 25 mL/min/kg. The efflux ratio in the data set on MDR1 came out at 12.
In the same order, the values of `Cc1cc2c(cc1Cc1ccc(-c3cscn3)cc1)C(=O)N([C@H]1CCOC[C@@H]1O)C2` are 24 nM, 10 mL/min/kg and 11.
In the same order, the values of `Cc1nc(-c2ccc(Cc3cc4c(cc3C)CCN([C@H]3CCOC[C@@H]3O)C4=O)cc2)co1` are 23 nM, 21 mL/min/kg and 14.
With `Cn1ccc(-c2ccc(Cn3cc(C(=O)N[C@H]4CCOC[C@@H]4O)c4ncccc43)cc2)n1`, the “Drug uptake(free)” value with Mus musculus was 32 nM.
